Laboratory results from article PMC2909360 (Molecular microbiology, 2010).

Columns and labels:
[1] = biological target: purified bovine cathepsin B (Bos taurus, UniProt P07688); assay: Inhibition of cathepsin B, fluorogenic substrate assay; type: biochemical
Procedure, shortened: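 Pre-incubated 10 min at room temperature with increasing inhibitor concentrations, then Z-Leu-Arg-AMC added (0.25 mM final) at 30°C. Linear hydrolysis rate read for 20 min (ex 365/em 450 nm). Triplicates, mean ± SEM. IC50 from activity loss.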

calpain = assay: Inhibition of calpain; type: biochemical; settings: data not shown

`CC(C)C[C@H](NC(=O)N1CCOCC1)C(=O)N[C@H](/C=C/S(=O)(=O)c1ccccc1)CCc1ccccc1` [LHVS, Morpholinurea-leucine-homophenylalanine-vinylsulfone-phenyl, reference compound] was tested, and the “inhibition of cathepsin B (in words)” value [1] was “targets also cathepsin B” and the “inhibition of calpain (in words)” value (calpain) was “targets”.
